Laboratory results reported in ChEMBL document CHEMBL2062460, “Disubstituted thiourea derivatives and their activity on CNS: synthesis and biological evaluation” (Eur J Med Chem, 2012).
Converted amounts (≈) assume the structure as drawn. The source made the active and inactive calls. No cut-off for these calls is given here.

Assays:
[1] = test system: Staphylococcus epidermidis; assay: Antibacterial activity against Staphylococcus epidermidis ATCC 12228 at 400 ug/disc after 18 hrs by disc diffusion method; type: functional; conditions: ATCC 12228, 18 h, read-out: DIZ
Method in brief: (§1)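 Disc diffusion per CLSI on Mueller–Hinton II agar; 9 mm paper discs loaded from methanol or DMSO solutions to 400 µg per disc, dried; growth inhibition zone diameter read after 18 h at 35 °C.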

Enterococcus hirae [2] = assay: Antibacterial activity against Enterococcus hirae ATCC 10541 at 400 ug/disc after 18 hrs by disc diffusion method; type: functional; conditions: for zone of inhibition at 400 µg/disc: ATCC 10541, 18 h, read-out: DIZ; method in brief: as §1
Staphylococcus aureus [3] = assay: Antibacterial activity against Staphylococcus aureus NCTC 4163 at 400 ug/disc after 18 hrs by disc diffusion method; type: functional; conditions: for zone of inhibition at 400 µg/disc: NCTC 4163, 18 h, read-out: DIZ; method in brief: as §1
Bacillus cereus = assay: Antibacterial activity against Bacillus cereus ATCC 11778 at 400 ug/disc after 18 hrs by disc diffusion method; type: functional; conditions: ATCC 11778, 18 h, read-out: DIZ; method in brief: as §1
Escherichia coli = assay: Antibacterial activity against Escherichia coli NCTC 8196 at 400 ug/disc after 18 hrs by disc diffusion method; type: functional, organism-based; method in brief: as §1
Candida albicans = assay: Antifungal activity against Candida albicans ATCC 10231 at 400 ug/disc after 18 hrs by disc diffusion method; type: functional, organism-based
Method in brief: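 Yeasts tested by disc diffusion (CLSI) on RPMI agar with 2% glucose; 9 mm paper discs bearing 400 µg compound from methanol or DMSO solution; inhibition zone diameter read after 18 h at 35 °C.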

Staphylococcus aureus [4] = assay: Antibacterial activity against Staphylococcus aureus ATCC 6538 after 18 hrs by twofold serial agar dilution technique; type: functional; conditions: ATCC 6538, 18 h
Method in brief: (§2)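 Twofold serial agar dilution on Mueller–Hinton II agar, following CLSI guidelines. Compounds were dissolved in methanol or DMSO and tested at final agar concentrations of 3.125–400 µg/mL. Final inoculum was 10^4 CFU/mL.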

Staphylococcus aureus [5] = assay: Antibacterial activity against Staphylococcus aureus ATCC 29213 after 18 hrs by twofold serial agar dilution technique; type: functional; conditions: ATCC 29213, 18 h; method in brief: as §2
[6] = test system: Staphylococcus epidermidis; assay: Antibacterial activity against Staphylococcus epidermidis ATCC 12228 after 18 hrs by twofold serial agar dilution technique; type: functional; conditions: ATCC 12228, 18 h; method in brief: as §2
Enterococcus hirae [7] = assay: Antibacterial activity against Enterococcus hirae ATCC 10541 after 18 hrs by twofold serial agar dilution technique; type: functional; conditions: ATCC 10541, 18 h
Micrococcus luteus [8] = assay: Antibacterial activity against Micrococcus luteus ATCC 9341 after 18 hrs by twofold serial agar dilution technique; type: functional; conditions: ATCC 9341, 18 h
Micrococcus luteus [9] = assay: Antibacterial activity against Micrococcus luteus ATCC 10240 after 18 hrs by twofold serial agar dilution technique; type: functional; conditions: ATCC 10240, 18 h
Staphylococcus aureus [10] = assay: Antibacterial activity against methicillin-susceptible Staphylococcus aureus clinical isolate 256/08 after 18 hrs by twofold serial agar dilution technique; type: functional; conditions: clinical isolate 256/08, 18 h
Method in brief: (§3)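 Clinical isolates came from patients in Warsaw Medical University Hospitals and were classed as methicillin-susceptible or -resistant. MIC was determined by twofold serial agar dilution on Mueller–Hinton II agar (CLSI), 3.125–400 µg/mL in agar, with compounds in methanol or DMSO. Inoculum was 10^4 CFU/mL and plates were read after 18 h at 35 °C.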

Staphylococcus aureus [11] = assay: Antibacterial activity against methicillin-susceptible Staphylococcus aureus clinical isolate 261/08 after 18 hrs by twofold serial agar dilution technique; type: functional; conditions: clinical isolate 261/08, 18 h; method in brief: as §3
Staphylococcus aureus [12] = assay: Antibacterial activity against methicillin-susceptible Staphylococcus aureus clinical isolate 267/08 after 18 hrs by twofold serial agar dilution technique; type: functional; conditions: clinical isolate 267/08, 18 h; method in brief: as §3
Staphylococcus aureus [13] = assay: Antibacterial activity against methicillin-susceptible Staphylococcus aureus clinical isolate 268/08 after 18 hrs by twofold serial agar dilution technique; type: functional; conditions: clinical isolate 268/08, 18 h; method in brief: as §3
Staphylococcus aureus [14] = assay: Antibacterial activity against methicillin-susceptible Staphylococcus aureus clinical isolate 367/09 after 18 hrs by twofold serial agar dilution technique; type: functional; conditions: clinical isolate 367/09, 18 h; method in brief: as §3
Staphylococcus aureus [15] = assay: Antibacterial activity against methicillin-susceptible Staphylococcus aureus clinical isolate 369/09 after 18 hrs by twofold serial agar dilution technique; type: functional; conditions: clinical isolate 369/09, 18 h; method in brief: as §3
Staphylococcus aureus [16] = assay: Antibacterial activity against methicillin-resistant Staphylococcus aureus clinical isolate 277/08 after 18 hrs by twofold serial agar dilution technique; type: functional; conditions: clinical isolate 277/08, 18 h; method in brief: as §3
Staphylococcus aureus [17] = assay: Antibacterial activity against methicillin-resistant Staphylococcus aureus clinical isolate 309/08 after 18 hrs by twofold serial agar dilution technique; type: functional; conditions: clinical isolate 309/08, 18 h; method in brief: as §3
Staphylococcus aureus [18] = assay: Antibacterial activity against methicillin-resistant Staphylococcus aureus clinical isolate 356/09 after 18 hrs by twofold serial agar dilution technique; type: functional; conditions: clinical isolate 356/09, 18 h; method in brief: as §3
Staphylococcus aureus [19] = assay: Antibacterial activity against methicillin-resistant Staphylococcus aureus clinical isolate 357/09 after 18 hrs by twofold serial agar dilution technique; type: functional; conditions: clinical isolate 357/09, 18 h; method in brief: as §3
[20] = test system: Staphylococcus epidermidis; assay: Antibacterial activity against methicillin-resistant Staphylococcus epidermidis clinical isolate 311/08 after 18 hrs by twofold serial agar dilution technique; type: functional; conditions: clinical isolate 311/08, 18 h; method in brief: as §3
[21] = test system: Staphylococcus epidermidis; assay: Antibacterial activity against methicillin-resistant Staphylococcus epidermidis clinical isolate 316/08 after 18 hrs by twofold serial agar dilution technique; type: functional; conditions: clinical isolate 316/08, 18 h; method in brief: as §3
[22] = test system: Staphylococcus epidermidis; assay: Antibacterial activity against methicillin-resistant Staphylococcus epidermidis clinical isolate 318/08 after 18 hrs by twofold serial agar dilution technique; type: functional; conditions: clinical isolate 318/08, 18 h; method in brief: as §3
[23] = test system: Staphylococcus epidermidis; assay: Antibacterial activity against methicillin-resistant Staphylococcus epidermidis clinical isolate 343/09 after 18 hrs by twofold serial agar dilution technique; type: functional; conditions: clinical isolate 343/09, 18 h; method in brief: as §3
[24] = Cytotoxicity against human MT4 cells after 96 hrs by MTT assay; type: cell-based

Structure (SMILES) | zone of inhibition at 400 µg/disc [1] | zone of inhibition at 400 µg/disc (Bacillus cereus) | diameter of the inhibition zone (DIZ) (Escherichia coli) | diameter of the inhibition zone (DIZ) (Candida albicans) | MIC (Staphylococcus aureus [4]) | MIC (Staphylococcus aureus [5]) | MIC [6] | MIC (Enterococcus hirae [7]) | MIC (Micrococcus luteus [8]) | MIC (Micrococcus luteus [9]) | MIC (Staphylococcus aureus [10]) | MIC (Staphylococcus aureus [11]) | MIC (Staphylococcus aureus [12]) | MIC (Staphylococcus aureus [13]) | MIC (Staphylococcus aureus [14]) | MIC (Staphylococcus aureus [15]) | MIC (Staphylococcus aureus [16]) | MIC (Staphylococcus aureus [17]) | MIC (Staphylococcus aureus [18]) | MIC (Staphylococcus aureus [19]) | other results
S=C(Nc1ccc(Cl)cc1)Nc1nc[nH]n1 | 20 mm | 16 mm | inactive | inactive | 25 µg/mL (≈ 98.5 µM) | 25 µg/mL (≈ 98.5 µM) | 25 µg/mL (≈ 98.5 µM) | 200 µg/mL (≈ 788 µM) | 25 µg/mL (≈ 98.5 µM) | 25 µg/mL (≈ 98.5 µM) | 25 µg/mL (≈ 98.5 µM) | 25 µg/mL (≈ 98.5 µM) | 25 µg/mL (≈ 98.5 µM) | 25 µg/mL (≈ 98.5 µM) | 25 µg/mL (≈ 98.5 µM) | 25 µg/mL (≈ 98.5 µM) | 50 µg/mL (≈ 197 µM) | 25 µg/mL (≈ 98.5 µM) | 25 µg/mL (≈ 98.5 µM) | 50 µg/mL (≈ 197 µM) | zone of inhibition at 400 µg/disc (Enterococcus hirae [2]): 23 mm; zone of inhibition at 400 µg/disc (Staphylococcus aureus [3]): 23 mm; MIC [20]: 25 µg/mL (≈ 98.5 µM); MIC [21]: 25 µg/mL (≈ 98.5 µM); MIC [22]: 25 µg/mL (≈ 98.5 µM); MIC [23]: 25 µg/mL (≈ 98.5 µM); CC50 at 96 h [24]: 47 µM
S=C(Nc1ccccc1)Nc1nc[nH]n1 | 12 mm | 12 mm | inactive | inactive | 100 µg/mL (≈ 456 µM) | 100 µg/mL (≈ 456 µM) | 50 µg/mL (≈ 228 µM) | 200 µg/mL (≈ 912 µM) | 50 µg/mL (≈ 228 µM) | 50 µg/mL (≈ 228 µM) | 50 µg/mL (≈ 228 µM) | 50 µg/mL (≈ 228 µM) | 50 µg/mL (≈ 228 µM) | 50 µg/mL (≈ 228 µM) | 50 µg/mL (≈ 228 µM) | 50 µg/mL (≈ 228 µM) | 50 µg/mL (≈ 228 µM) | 50 µg/mL (≈ 228 µM) | 50 µg/mL (≈ 228 µM) | 50 µg/mL (≈ 228 µM) | diameter of the inhibition zone (DIZ) (Enterococcus hirae [2]): inactive; diameter of the inhibition zone (DIZ) (Staphylococcus aureus [3]): inactive; MIC [20]: 100 µg/mL (≈ 456 µM); MIC [21]: 100 µg/mL (≈ 456 µM); MIC [22]: 50 µg/mL (≈ 228 µM); MIC [23]: 50 µg/mL (≈ 228 µM); CC50 at 96 h [24]: > 100 µM
S=C(Nc1ccc(Br)cc1)Nc1nc[nH]n1 | 16 mm | 18 mm | inactive | inactive | 50 µg/mL (≈ 168 µM) | 25 µg/mL (≈ 83.8 µM) | 25 µg/mL (≈ 83.8 µM) | 400 µg/mL (≈ 1340 µM) | 25 µg/mL (≈ 83.8 µM) | 12.5 µg/mL (≈ 41.9 µM) | 25 µg/mL (≈ 83.8 µM) | 25 µg/mL (≈ 83.8 µM) | 25 µg/mL (≈ 83.8 µM) | 50 µg/mL (≈ 168 µM) | 50 µg/mL (≈ 168 µM) | 50 µg/mL (≈ 168 µM) | 50 µg/mL (≈ 168 µM) | 50 µg/mL (≈ 168 µM) | 50 µg/mL (≈ 168 µM) | 50 µg/mL (≈ 168 µM) | zone of inhibition at 400 µg/disc (Enterococcus hirae [2]): 25 mm; zone of inhibition at 400 µg/disc (Staphylococcus aureus [3]): 17 mm; MIC [20]: 50 µg/mL (≈ 168 µM); MIC [21]: 50 µg/mL (≈ 168 µM); MIC [22]: 25 µg/mL (≈ 83.8 µM); MIC [23]: 25 µg/mL (≈ 83.8 µM); CC50 at 96 h [24]: > 100 µM
Fc1ccccc1NC(=S)Nc1nc[nH]n1 | 11 mm | 11 mm | inactive | inactive | 200 µg/mL (≈ 843 µM) | 200 µg/mL (≈ 843 µM) | 200 µg/mL (≈ 843 µM) | 400 µg/mL (≈ 1690 µM) | 100 µg/mL (≈ 421 µM) | 100 µg/mL (≈ 421 µM) | > 400 µg/mL | > 400 µg/mL | > 400 µg/mL | > 400 µg/mL | > 400 µg/mL | > 400 µg/mL | > 400 µg/mL | > 400 µg/mL | > 400 µg/mL | > 400 µg/mL | diameter of the inhibition zone (DIZ) (Enterococcus hirae [2]): inactive; zone of inhibition at 400 µg/disc (Staphylococcus aureus [3]): 12 mm
